In ChEMBL document CHEMBL5678806, “NMS-P937, an orally available, specific small-molecule polo-like kinase 1 inhibitor with antitumor activity in solid and hematologic malignancies” (Mol Cancer Ther, 2012):
Active and inactive are the calls of the source. The calls are words filed in the database; no cut-off is given here.

Legend:
[1] = test system: COLO 205; test: Antiproliferative activity against human COLO 205 cells assessed as inhibition of cell growth incubated for 72 hrs by cell-titer glo assay; format: functional, cell-based; conditions: COLO 205, 72 h
Method in brief: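 Cells seeded 10,000–30,000/cm² (adherent) or 100,000/mL (suspension) in medium with 10% fetal calf serum; after 24 h treated in duplicate with serial dilutions for 72 h. Viable cells read by CellTiter-Glo luminescence; IC50 from sigmoidal fit; at least two independent experiments.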

[2] = molecular target: Insulin receptor-related protein (Homo sapiens) (UniProt P14616); test: Inhibition of N-terminal 6His-tagged recombinant human IRR (944 to 1266 residues) expressed in baculovirus infected Sf21 cells assessed as residual activity at 1 uM relative to control
[3] = molecular target: Serine/threonine-protein kinase pim-1 (Homo sapiens, UniProt P11309); test: Inhibition of PIM1 (unknown origin) in presence of [gamma-33P]ATP
[4] = Volume of distribution at steady state in Sprague-Dawley rat at 10 mg/kg, iv by LC-MS analysis; format: ADME, organism-based; conditions: in vivo, read-out: Vdss
[5] = molecular target: Cytoplasmic tyrosine-protein kinase BMX (Homo sapiens) (UniProt P51813); test: Inhibition of recombinant human Bmx assessed as residual activity at 0.1 uM relative to control
[6] = Antiproliferative activity against human NPA cells assessed as inhibition of cell growth incubated for 72 hrs by cell-titer glo assay; format: functional, cell-based
Method in brief: (§1)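 Cells from ATCC or ECACC, kept in supplier-recommended medium with 1% penicillin-streptomycin at 37°C, 5% CO₂. Seeded at 10,000–30,000/cm² (adherent) or 100,000/mL (nonadherent) in medium with 10% fetal calf serum. Dosed after 24 h in duplicate with serial dilutions. Viable cells read by CellTiter-Glo 72 h later. IC50 from sigmoidal fit. At least two independent experiments.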

[7] = molecular target: Mitogen-activated protein kinase 14 (Homo sapiens, UniProt Q16539); test: Inhibition of P38alpha (unknown origin) in presence of [gamma-33P]ATP
[8] = test system: NCI-H460; test: Antiproliferative activity against human NCI-H460 cells assessed as inhibition of cell growth incubated for 72 hrs by cell-titer glo assay; format: functional, cell-based; conditions: NCI-H460, 72 h; method in brief: as §1
[9] = Clearance in nu/nu mouse at 10 mg/kg, iv by LC-MS analysis; format: ADME, organism-based; conditions: in vivo
[10] = test system: SF-295; test: Antiproliferative activity against human SF-295 cells assessed as inhibition of cell growth incubated for 72 hrs by cell-titer glo assay; format: functional, cell-based; conditions: SF-295, 72 h; method in brief: as §1
[11] = test system: SUD4; test: Antiproliferative activity against human SU-DHL-4 cells assessed as inhibition of cell growth incubated for 72 hrs by cell-titer glo assay; format: functional, cell-based; conditions: SU-DHL-4, 72 h
[12] = molecular target: RAC-alpha serine/threonine-protein kinase (Homo sapiens, UniProt P31749); test: Inhibition of AKT1 (unknown origin) in presence of [gamma-33P]ATP
[13] = Antitumor activity against human Acute myeloid leukemic cell xenografted in nu/nu mouse assessed as increase in median survival time at 120 mg/kg, po administered for 2 days and measured after 10 days (reference value: 34 days); format: functional, Leukemia cell; conditions: time 2 day
[14] = molecular target: NUAK family SNF1-like kinase 1 (Homo sapiens) (UniProt O60285); test: Inhibition of N-terminal 6His-tagged recombinant human ARK5 (2 to end residues) expressed in baculovirus infected Sf21 cells assessed as residual activity at 1 uM relative to control
[15] = test system: NCI-H1993; test: Antiproliferative activity against human NCI-H1993 cells assessed as inhibition of cell growth incubated for 72 hrs by cell-titer glo assay; format: functional, cell-based; conditions: NCI-H1993, 72 h; method in brief: as §1
[16] = test system: A2780; test: In vivo inhibition of PLK1 in human A2780 cells xenografted in nu/nu mouse assessed as decreased TCTP phosphorylation on Ser46 at 60 mg/kg, po administered for 2 hrs by immunohistochemistry analysis; format: functional, organism-based
[17] = test system: HT-29; test: Antitumor activity against human HT-29 cells xenografted in nu/nu mouse assessed as tumor growth inhibition at 45 mg/kg, po administered for 3 days and measured after 1 day relative to control; format: functional; conditions: HT-29, 72 h, time 3 day, read-out: TGI
[18] = molecular target: Vascular endothelial growth factor receptor 2 (Homo sapiens, UniProt P35968); test: Inhibition of VEGFR2 (unknown origin) in presence of [gamma-33P]ATP
[19] = test system: LoVo; test: Antiproliferative activity against human LoVo cells assessed as inhibition of cell growth incubated for 72 hrs by cell-titer glo assay; format: functional, cell-based
Method in brief: (§2)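 Cells seeded at 10,000–30,000/cm² (adherent) or 100,000/mL (nonadherent) in medium with 10% fetal calf serum; after 24 h, treated in duplicate with serial dilutions for 72 h. Viable cell number read by CellTiter-Glo luminescence; IC50 from sigmoidal fit; at least two independent experiments.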

[20] = Antiproliferative activity against human TF-1a cells assessed as inhibition of cell growth incubated for 72 hrs by cell-titer glo assay; format: functional, cell-based
[21] = test system: SET-2; test: Antiproliferative activity against human SET2 cells assessed as inhibition of cell growth incubated for 72 hrs by cell-titer glo assay; format: functional, cell-based; conditions: SET-2, 72 h; method in brief: as §1
[22] = test system: IGROV-1; test: Antiproliferative activity against human IGROV-1 cells assessed as inhibition of cell growth incubated for 72 hrs by cell-titer glo assay; format: functional, cell-based; conditions: IGROV-1, 72 h; method in brief: as §2
[23] = molecular target: Phosphorylase b kinase gamma catalytic chain, liver/testis isoform (Homo sapiens) (UniProt P15735); test: Inhibition of GST-tagged recombinant human PhKgamma2 (1 to 301 residues) expressed in E. coli assessed as residual activity at 1 uM relative to control
[24] = molecular target: Ephrin type-B receptor 1 (Homo sapiens) (UniProt P54762); test: Inhibition of N-terminal 6His-tagged recombinant human EphB1 (564 to end residues) expressed in baculovirus infected Sf21 cells assessed as residual activity at 1 uM relative to control
[25] = Cmax in nu/nu mouse at 10 mg/kg, iv by LC-MS analysis; format: ADME, organism-based; conditions: in vivo
[26] = molecular target: Insulin-like growth factor 1 receptor (Homo sapiens) (UniProt P08069); test: Inhibition of N-terminal 6His-tagged recombinant human IGF-1R (959 to end residues) expressed in baculovirus infected Sf21 cells assessed as residual activity at 1 uM relative to control
[27] = test system: KMS-11; test: Antiproliferative activity against human KMS-11 cells assessed as inhibition of cell growth incubated for 72 hrs by cell-titer glo assay; format: functional, cell-based; conditions: KMS-11, 72 h; method in brief: as §2
[28] = test system: NCI-H522; test: Antiproliferative activity against human NCI-H522 cells assessed as inhibition of cell growth incubated for 72 hrs by cell-titer glo assay; format: functional, cell-based; conditions: NCI-H522, 72 h; method in brief: as §1
[29] = test system: A2780; test: Induction of cell cycle arrest in human A2780 cells assessed as accumulation of cells in G2/M phase by measuring upregulated PLK1 expression incubated for 24 hrs by Western blotting analysis; format: functional, cell-based; conditions: dose 0.02-0.2 µmol/L
Method in brief: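 A2780 ovarian carcinoma cells treated 24 h with a range of concentrations, with DMSO and nocodazole controls. 20 µg protein extract separated by SDS-PAGE and immunoblotted with chemiluminescent detection. Probed for total and phospho-Thr210 PLK1, phospho-Ser10 histone H3, phospho-Thr199 NPM and phospho-Tyr15 CDK1. Total NPM, tubulin and total CDK1 served as loading controls.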

Sequence of Insulin-like growth factor 1 receptor (Homo sapiens) (P08069 31-736 limits assumed): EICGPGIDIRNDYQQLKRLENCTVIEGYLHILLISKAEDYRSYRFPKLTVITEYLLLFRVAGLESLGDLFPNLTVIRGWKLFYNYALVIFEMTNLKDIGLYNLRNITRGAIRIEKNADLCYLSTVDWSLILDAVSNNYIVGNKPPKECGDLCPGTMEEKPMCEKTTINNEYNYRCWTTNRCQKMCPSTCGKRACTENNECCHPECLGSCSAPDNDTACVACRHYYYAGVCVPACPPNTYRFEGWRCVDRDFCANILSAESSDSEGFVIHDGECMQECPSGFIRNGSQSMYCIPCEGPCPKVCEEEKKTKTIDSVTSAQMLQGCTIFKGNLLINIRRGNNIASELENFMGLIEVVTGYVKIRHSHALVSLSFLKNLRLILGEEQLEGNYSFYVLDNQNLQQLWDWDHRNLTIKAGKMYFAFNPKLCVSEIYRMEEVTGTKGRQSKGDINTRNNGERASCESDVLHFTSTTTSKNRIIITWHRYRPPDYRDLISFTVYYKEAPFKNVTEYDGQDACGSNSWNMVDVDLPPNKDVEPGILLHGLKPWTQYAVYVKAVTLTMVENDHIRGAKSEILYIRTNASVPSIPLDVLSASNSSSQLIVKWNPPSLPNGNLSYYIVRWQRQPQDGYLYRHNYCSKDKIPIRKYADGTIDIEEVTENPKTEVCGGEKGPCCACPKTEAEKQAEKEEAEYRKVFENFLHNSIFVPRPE
Sequence of Insulin-like growth factor 1 receptor (Homo sapiens) (P08069 741-1367 limits assumed): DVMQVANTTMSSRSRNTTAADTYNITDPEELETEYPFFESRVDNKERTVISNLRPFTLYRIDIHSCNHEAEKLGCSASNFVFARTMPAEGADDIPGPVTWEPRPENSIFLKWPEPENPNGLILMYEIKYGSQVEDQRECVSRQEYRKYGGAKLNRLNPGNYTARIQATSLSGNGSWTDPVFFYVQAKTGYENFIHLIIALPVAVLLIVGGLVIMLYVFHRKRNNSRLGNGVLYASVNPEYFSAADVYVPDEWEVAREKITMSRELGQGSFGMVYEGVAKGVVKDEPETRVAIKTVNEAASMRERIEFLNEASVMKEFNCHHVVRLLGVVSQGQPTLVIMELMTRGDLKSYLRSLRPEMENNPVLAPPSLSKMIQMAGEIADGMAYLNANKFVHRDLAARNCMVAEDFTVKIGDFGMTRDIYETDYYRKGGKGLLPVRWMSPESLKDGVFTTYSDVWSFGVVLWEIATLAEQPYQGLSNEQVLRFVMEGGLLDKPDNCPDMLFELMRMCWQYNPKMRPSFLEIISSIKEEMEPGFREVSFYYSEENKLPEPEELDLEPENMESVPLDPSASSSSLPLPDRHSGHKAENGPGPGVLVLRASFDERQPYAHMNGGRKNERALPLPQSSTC
Sequence of Insulin receptor-related protein (Homo sapiens) (P14616 27-742 limits assumed): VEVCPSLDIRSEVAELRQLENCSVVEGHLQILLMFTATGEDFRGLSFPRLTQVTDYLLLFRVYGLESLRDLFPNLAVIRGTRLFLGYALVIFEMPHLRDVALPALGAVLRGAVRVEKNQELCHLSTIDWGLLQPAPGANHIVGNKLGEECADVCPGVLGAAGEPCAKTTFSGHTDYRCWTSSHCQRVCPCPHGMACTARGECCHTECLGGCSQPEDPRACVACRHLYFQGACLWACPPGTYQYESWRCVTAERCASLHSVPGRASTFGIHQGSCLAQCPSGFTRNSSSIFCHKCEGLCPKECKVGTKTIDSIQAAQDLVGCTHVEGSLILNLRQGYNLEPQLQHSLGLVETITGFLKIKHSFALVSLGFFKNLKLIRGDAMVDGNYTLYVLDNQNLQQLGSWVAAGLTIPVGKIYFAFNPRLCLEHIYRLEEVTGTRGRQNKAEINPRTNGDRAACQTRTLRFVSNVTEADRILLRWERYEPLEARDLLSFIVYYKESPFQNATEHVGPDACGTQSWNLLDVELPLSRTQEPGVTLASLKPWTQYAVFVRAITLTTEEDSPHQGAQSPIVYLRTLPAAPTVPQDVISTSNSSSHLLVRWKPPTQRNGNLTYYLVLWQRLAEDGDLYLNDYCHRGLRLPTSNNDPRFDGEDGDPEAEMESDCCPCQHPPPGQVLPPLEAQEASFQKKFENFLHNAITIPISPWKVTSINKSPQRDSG
Sequence of Insulin receptor-related protein (Homo sapiens) (P14616 747-1297 limits assumed): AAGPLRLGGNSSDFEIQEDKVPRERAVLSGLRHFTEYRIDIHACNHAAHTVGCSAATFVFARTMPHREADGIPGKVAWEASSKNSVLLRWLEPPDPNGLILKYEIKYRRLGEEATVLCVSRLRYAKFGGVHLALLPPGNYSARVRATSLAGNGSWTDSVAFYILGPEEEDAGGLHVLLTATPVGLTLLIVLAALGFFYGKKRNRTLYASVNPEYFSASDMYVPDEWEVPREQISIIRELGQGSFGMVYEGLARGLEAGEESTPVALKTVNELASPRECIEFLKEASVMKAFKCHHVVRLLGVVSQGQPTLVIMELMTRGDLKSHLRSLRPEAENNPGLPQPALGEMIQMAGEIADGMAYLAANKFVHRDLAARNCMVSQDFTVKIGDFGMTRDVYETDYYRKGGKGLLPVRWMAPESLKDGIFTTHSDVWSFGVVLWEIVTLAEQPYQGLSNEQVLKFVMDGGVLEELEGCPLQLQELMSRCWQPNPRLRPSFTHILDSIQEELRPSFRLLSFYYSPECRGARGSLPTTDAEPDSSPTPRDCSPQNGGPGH
Sequence of Mitogen-activated protein kinase 14 (Q16539 whole entry): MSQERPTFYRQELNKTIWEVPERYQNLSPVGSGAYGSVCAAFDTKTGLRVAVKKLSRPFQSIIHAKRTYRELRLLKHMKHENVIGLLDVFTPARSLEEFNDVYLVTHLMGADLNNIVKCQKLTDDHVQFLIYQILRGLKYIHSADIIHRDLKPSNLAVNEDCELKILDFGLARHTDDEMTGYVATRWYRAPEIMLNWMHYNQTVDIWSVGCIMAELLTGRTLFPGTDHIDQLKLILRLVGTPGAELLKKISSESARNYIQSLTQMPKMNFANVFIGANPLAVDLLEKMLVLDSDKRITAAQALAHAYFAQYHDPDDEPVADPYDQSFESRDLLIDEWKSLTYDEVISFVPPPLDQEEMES
Sequence of Phosphorylase b kinase gamma catalytic chain, liver/testis isoform (Homo sapiens) (P15735 whole entry, the tested form may be a part, canonical isoform): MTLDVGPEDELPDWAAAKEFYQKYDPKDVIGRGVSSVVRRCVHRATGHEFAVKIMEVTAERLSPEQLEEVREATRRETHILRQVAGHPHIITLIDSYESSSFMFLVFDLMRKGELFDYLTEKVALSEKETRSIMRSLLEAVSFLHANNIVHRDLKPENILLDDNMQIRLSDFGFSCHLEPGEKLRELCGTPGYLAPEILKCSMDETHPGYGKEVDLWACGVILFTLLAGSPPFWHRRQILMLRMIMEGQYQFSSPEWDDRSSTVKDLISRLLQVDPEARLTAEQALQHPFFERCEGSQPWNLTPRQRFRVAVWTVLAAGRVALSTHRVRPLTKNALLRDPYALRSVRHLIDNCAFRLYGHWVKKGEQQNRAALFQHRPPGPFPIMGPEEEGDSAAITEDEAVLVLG
Sequence of RAC-alpha serine/threonine-protein kinase (P31749 whole entry): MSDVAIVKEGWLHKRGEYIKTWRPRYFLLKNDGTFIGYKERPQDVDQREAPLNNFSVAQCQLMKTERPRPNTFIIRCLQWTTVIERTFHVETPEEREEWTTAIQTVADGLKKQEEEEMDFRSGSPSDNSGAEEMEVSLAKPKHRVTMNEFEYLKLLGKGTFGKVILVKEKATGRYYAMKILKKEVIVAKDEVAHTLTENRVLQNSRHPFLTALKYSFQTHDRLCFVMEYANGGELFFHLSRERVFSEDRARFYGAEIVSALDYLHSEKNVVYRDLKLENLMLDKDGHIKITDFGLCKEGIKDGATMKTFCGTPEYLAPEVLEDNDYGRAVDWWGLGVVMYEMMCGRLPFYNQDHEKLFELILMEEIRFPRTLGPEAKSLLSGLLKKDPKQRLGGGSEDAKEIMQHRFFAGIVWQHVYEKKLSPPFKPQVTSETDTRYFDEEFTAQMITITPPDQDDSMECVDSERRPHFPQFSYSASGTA
Sequence of NUAK family SNF1-like kinase 1 (Homo sapiens) (O60285 whole entry): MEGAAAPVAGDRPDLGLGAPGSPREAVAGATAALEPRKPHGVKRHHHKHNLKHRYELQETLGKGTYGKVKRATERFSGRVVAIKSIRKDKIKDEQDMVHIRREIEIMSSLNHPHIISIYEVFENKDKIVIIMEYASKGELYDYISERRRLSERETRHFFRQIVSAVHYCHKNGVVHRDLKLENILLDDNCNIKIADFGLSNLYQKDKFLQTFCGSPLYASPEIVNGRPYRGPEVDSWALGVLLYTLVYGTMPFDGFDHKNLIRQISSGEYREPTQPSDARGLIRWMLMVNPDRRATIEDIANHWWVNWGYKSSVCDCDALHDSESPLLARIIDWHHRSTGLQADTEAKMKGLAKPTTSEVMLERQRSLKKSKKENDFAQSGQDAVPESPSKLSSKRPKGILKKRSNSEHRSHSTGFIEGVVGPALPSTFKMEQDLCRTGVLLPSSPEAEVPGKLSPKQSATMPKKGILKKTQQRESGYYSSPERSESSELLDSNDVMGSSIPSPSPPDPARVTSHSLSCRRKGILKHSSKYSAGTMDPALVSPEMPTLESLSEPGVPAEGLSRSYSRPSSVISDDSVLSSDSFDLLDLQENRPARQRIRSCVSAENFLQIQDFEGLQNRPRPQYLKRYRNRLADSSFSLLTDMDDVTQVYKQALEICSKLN
Sequence of Serine/threonine-protein kinase pim-1 (P11309 whole entry): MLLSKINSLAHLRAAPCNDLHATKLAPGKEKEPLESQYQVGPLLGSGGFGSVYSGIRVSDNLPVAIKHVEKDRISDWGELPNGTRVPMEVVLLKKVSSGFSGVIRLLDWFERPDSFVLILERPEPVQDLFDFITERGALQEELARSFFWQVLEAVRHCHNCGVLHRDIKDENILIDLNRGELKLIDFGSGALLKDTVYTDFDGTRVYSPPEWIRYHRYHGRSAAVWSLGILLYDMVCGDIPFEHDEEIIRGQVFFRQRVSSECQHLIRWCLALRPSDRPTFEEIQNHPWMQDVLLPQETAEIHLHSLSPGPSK

## CN1CCN(c2ccc(OC(F)(F)F)c(Nc3ncc4c(n3)-c3c(c(C(N)=O)nn3CCO)CC4)c2)CC1 [ONVANSERTIB]
[1]
  IC50: 32 nM
[2]
  Activity: 114%
[3]
  IC50: > 10 µM
[4]
  Vd: 2.8 L/kg
[5]
  Activity: 83%
[6]
  IC50: 72 nM
[7]
  IC50: > 10 µM
[8]
  IC50: 109 nM
[9]
  clearance: 39.4 mL/min/kg
[10]
  IC50: 386 nM
[11]
  IC50: 56 nM
[12]
  IC50: > 10 µM
[13]
  Time: 50 days
[14]
  Activity: 93%
[15]
  IC50: 287 nM
[16]
  inhibition: Active
[17]
  inhibition in vivo at 45 mg/kg: 72%
[18]
  IC50: > 10 µM
[19]
  IC50: 65 nM
[20]
  IC50: 1780 nM
[21]
  IC50: 145 nM
[22]
  IC50: 54 nM
[23]
  Activity: 88%
[24]
  Activity: 75%
[25]
  Cmax: 8.3 µM
[26]
  Activity: 114%
[27]
  IC50: 46 nM
[28]
  IC50: 34 nM
[29]
  Activity: Dose-Dependent Effect
